Measurements published in article PMC11872064 (Drug Design, Development and Therapy, 2025).

Columns and labels:
hOAT3 = molecular target: T1, hOAT3 (Homo sapiens, UniProt Q8TCC7); experiment: hOAT3 expressing oocytes, [14C]UA uptake inhibition; format: cell-based; conditions: inhibitor injected inside the oocyte
T1 sequence (Q8TCC7 1-542): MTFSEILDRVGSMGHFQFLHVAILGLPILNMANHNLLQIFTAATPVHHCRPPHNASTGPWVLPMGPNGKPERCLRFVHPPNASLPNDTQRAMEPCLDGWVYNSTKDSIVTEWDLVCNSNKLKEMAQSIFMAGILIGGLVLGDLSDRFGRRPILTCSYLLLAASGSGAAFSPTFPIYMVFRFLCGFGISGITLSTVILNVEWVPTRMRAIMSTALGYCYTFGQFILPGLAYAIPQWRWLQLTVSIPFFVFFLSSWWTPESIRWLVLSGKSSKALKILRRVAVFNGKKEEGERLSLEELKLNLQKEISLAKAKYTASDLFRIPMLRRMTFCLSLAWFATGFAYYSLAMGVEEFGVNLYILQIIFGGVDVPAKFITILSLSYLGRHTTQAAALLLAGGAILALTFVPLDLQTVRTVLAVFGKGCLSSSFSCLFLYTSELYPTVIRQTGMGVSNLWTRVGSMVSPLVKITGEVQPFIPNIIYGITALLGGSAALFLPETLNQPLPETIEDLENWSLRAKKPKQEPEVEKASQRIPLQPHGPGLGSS

hNPT4 = molecular target: T2, hNPT4 (Homo sapiens, UniProt O00476); experiment: hNPT4 expressing oocytes, [14C]UA uptake inhibition; format: cell-based; conditions: for [14C]UA uptake inhibition via hNPT4, inhibitor outside: inhibitor in uptake solution
T2 sequence (O00476 1-498 isoform O00476-2): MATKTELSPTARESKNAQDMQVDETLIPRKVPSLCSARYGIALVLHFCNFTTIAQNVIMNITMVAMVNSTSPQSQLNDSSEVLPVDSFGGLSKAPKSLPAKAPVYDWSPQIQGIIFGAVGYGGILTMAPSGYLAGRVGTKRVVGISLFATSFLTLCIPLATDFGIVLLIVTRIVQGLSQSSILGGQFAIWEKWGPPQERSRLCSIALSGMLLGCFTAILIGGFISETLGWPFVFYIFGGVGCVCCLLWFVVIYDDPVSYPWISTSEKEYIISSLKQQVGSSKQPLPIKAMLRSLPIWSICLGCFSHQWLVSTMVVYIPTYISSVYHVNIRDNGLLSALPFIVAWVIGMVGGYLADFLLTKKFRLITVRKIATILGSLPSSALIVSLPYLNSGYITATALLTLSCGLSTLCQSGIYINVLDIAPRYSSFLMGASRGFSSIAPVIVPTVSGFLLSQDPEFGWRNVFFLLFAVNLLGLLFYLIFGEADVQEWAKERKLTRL
How it was run: (§1)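 Xenopus oocytes were injected with 25 ng cRNA for hNPT4 or hOAT10 and held 2–3 days at 18 ± 2 °C. [14C]uric acid uptake was measured at room temperature in ND96. Inhibitor was either added to the uptake solution (outside) or injected into the oocyte (46 nL, inside); injected oocytes were washed and then incubated 60 min with substrate. Uptake was stopped with ice-cold washes, oocytes were SDS-solubilised and counted by scintillation, and results are mean ± S.D.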

hOAT10 = hOAT10 (Homo sapiens, UniProt Q9Y226); experiment: hOAT10 expressing oocytes, [14C]UA uptake inhibition; format: cell-based; conditions: for [14C]UA uptake inhibition via hOAT10, inhibitor inside: inhibitor injected inside the oocyte
How it was run: as §1

hOAT1 = molecular target: T3, hOAT1 (Homo sapiens, UniProt Q4U2R8); experiment: hOAT1 expressing oocytes, [14C]UA uptake inhibition; format: cell-based; conditions: inhibitor injected inside the oocyte
T3 sequence (Q4U2R8 1-563): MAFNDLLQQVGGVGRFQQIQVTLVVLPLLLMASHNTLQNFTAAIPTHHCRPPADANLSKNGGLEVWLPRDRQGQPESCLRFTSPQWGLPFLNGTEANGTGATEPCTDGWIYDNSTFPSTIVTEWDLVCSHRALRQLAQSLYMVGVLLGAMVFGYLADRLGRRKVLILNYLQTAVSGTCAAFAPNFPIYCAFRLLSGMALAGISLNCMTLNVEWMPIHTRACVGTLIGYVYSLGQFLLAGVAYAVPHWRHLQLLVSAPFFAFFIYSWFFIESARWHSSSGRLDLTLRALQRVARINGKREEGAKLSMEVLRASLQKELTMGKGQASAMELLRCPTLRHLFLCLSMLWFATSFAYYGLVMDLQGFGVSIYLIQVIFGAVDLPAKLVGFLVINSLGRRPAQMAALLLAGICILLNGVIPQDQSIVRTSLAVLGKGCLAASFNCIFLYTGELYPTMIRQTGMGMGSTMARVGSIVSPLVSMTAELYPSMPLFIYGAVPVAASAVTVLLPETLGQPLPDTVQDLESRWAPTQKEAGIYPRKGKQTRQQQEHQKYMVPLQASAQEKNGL

hURAT1 = molecular target: T4, hURAT1 (Homo sapiens, UniProt Q96S37); experiment: hURAT1 expressing oocytes, [14C]UA uptake inhibition; format: cell-based
T4 sequence (Q96S37 1-553): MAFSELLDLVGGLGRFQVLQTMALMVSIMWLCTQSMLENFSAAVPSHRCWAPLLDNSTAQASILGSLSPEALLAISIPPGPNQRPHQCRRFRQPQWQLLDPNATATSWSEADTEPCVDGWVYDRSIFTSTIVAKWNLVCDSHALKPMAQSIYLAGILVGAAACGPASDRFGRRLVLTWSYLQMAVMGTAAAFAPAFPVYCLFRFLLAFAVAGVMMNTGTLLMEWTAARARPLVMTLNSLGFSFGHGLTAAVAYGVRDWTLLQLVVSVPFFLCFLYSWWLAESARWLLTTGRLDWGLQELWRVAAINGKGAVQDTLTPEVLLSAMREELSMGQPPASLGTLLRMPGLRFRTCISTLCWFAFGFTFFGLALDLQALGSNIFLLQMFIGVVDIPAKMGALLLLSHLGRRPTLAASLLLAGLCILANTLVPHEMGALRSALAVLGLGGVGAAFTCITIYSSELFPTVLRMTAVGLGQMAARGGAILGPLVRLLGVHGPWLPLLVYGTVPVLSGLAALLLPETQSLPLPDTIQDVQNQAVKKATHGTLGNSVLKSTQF

OATP-1B1 = molecular target: T5, OATP-1B1 (Homo sapiens, UniProt Q9Y6L6); experiment: OATP-1B1 expressing oocytes, [3H]estrone sulfate uptake inhibition; format: cell-based; conditions: OATP-1B1 IC50, substrate [3H]estrone sulfate, value in nM
T5 sequence (Q9Y6L6 1-691): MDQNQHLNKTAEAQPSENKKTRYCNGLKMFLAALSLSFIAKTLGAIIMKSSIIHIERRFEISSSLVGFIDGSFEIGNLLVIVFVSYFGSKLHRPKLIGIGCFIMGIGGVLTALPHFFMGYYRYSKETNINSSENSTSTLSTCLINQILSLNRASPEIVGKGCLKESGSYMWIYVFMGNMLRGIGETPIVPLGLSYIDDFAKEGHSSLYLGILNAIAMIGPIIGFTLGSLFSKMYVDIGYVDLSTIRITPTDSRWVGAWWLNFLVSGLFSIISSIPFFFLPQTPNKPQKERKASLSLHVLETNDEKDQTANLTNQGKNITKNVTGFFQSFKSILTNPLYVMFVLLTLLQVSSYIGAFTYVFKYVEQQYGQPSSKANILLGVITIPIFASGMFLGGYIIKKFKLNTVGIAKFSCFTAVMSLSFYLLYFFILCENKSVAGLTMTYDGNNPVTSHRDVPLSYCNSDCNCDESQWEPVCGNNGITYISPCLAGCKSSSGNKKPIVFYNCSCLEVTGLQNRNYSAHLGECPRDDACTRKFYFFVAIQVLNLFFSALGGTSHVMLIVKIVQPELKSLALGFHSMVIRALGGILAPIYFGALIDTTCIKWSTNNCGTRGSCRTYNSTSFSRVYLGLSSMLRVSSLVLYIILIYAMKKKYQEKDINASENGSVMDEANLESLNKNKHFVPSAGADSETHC
How it was run: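 Xenopus laevis oocytes were defolliculated with collagenase, and stage IV–V oocytes were injected with 25 ng capped cRNA. They were kept 2–3 days at 18 ± 2 °C in ND96, pH 7.4. Uptake ran at room temperature in ND96 with test compound, using [3H]estrone sulfate for OATP1B1 and 2B1 and [3H]estradiol-17β-glucuronide for OATP1B3. Oocytes were washed in ice-cold ND96, solubilised in 5% SDS and counted by scintillation, with control-oocyte uptake subtracted.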

[1] = Rat pharmacokinetic study; format: in vivo; conditions: male, Sprague-Dawley, whole blood
How it was run: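 Adult male Sprague-Dawley rats (286 ± 12 g) were fasted 12–15 hr, n=5 per route. IV dosing was a bolus of about 300 µL over 30 sec into the orbital sinus under isoflurane, from aqueous 10% DMSO solution. Oral dosing was a CMC-formulated capsule, 19.6 mg/kg, followed by 500 µL water. Tail-vein blood was collected into K2EDTA from 0.083 to 24 hr (iv) or 0.5 to 30 hr (oral). Test compound was extracted with internal standard and quantified by LC/MS-MS (ESI−) against blood standard curves; LOQ 1.08 ng/mL.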

hOAT10, sequence (Q9Y226 whole entry): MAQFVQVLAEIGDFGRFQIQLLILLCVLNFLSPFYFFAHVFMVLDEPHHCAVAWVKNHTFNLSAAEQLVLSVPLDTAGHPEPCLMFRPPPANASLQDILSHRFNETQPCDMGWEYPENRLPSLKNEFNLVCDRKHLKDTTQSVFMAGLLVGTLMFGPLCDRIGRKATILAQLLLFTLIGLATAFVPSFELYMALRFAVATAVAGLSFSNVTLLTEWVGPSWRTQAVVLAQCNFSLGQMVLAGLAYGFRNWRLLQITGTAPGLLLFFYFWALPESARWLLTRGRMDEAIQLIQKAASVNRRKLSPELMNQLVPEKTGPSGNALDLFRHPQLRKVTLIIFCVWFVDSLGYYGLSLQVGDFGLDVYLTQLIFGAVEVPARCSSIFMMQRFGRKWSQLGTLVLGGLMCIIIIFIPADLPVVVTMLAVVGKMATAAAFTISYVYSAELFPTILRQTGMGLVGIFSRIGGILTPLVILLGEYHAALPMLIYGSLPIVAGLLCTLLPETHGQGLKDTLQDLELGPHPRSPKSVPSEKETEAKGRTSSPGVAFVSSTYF

SMILES | [14C]UA uptake inhibition via hOAT3, inhibitor inside (hOAT3) | [14C]UA uptake inhibition via hNPT4, inhibitor outside (hNPT4) | [14C]UA uptake inhibition via hNPT4, inhibitor inside (hNPT4; inhibitor injected inside the oocyte) | 14C-uric acid transport via hOAT10, inhibitor outside (hOAT10; inhibitor in incubation media) | [14C]UA uptake inhibition via hOAT10, inhibitor outside (hOAT10; inhibitor in uptake solution) | [14C]UA uptake inhibition via hOAT10, inhibitor inside (hOAT10) | [14C]UA uptake inhibition via hOAT10, inhibitor inside (hOAT10; listed as benzbromarone) | [14C]UA uptake inhibition via hOAT1, inhibitor inside (hOAT1) | Effect on Vmax for [14C]UA uptake (hURAT1; 0.1 µM benzbromarone, 0.3 µM 6-hydroxy benzbromarone in uptake solution) | [14C]UA uptake inhibition via hURAT1, inhibitor inside (hURAT1; inhibitor injected inside the oocyte, [14C]UA 10 µM) | IC50 (OATP-1B1) [nM] | AUC(0-t) ([1]; iv, 0.43 mg/kg) [ng·h/mL] | half-life ([1]; iv, 0.43 mg/kg, T1/2, rat, iv orbital sinus dosing 0.43 mg/Kg) [h] | AUC(0-t) ([1]; po, 19.6 mg/kg) [ng·h/mL] | Cmax ([1]; po, 19.6 mg/kg) [ng/mL] | Tmax ([1]; po, 19.6 mg/kg) [h]
CCCN(CCC)S(=O)(=O)c1ccc(C(=O)O)cc1 [Compound 1, probenecid] | profound inhibition | dose-dependent inhibition | moderate inhibition |  |  |  |  |  |  |  |  |  |  |  |  | 
CCc1oc2ccccc2c1C(=O)c1cc(Br)c(O)c(Br)c1 [Compound 2, benzbromarone] | not readily inhibited | dose-dependent inhibition |  | roughly 50 % of control | dose-dependent effect | did not display this effect | did not produce a statistically different uptake as compared to control | not readily inhibited | reduced | did not produce a profound inhibition |  |  |  |  |  | 
CCc1oc2cc(F)ccc2c1C(=O)c1cc(Br)c(O)c(Br)c1 [Compound 5, (3,5-dibromo-4-hydroxyphenyl)(2-ethyl-6-fluorobenzofuran-3-yl)methanone] |  |  |  |  |  |  |  |  |  |  | 739 | 2090 ± 119 | ~3 | 60600 ± 7900 | 6460 to 6470 | 2 to 3
